For one data set, the system named is U2OS. In words: Cytotoxicity against human U2OS cells assessed as reduction in cell viability after 72 hrs by celltiter Glo assay. Format: functional, cell-based. An outline of the steps: (§1)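 Antiproliferative IC50 was determined against viable cells using a luminescent ATP read-out.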
On the technique in general: ATP-based viability assays read luminescence as a measure of living cells.

Data set [1] is described as follows: Half life in rat liver microsomes by HPLC analysis in presence of NADPH. In kind it is ADME. In outline: (§2)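 Male mouse or rat liver microsomes. Each run was done in triplicate, with a matching control that had no cofactor added. Samples were taken at set times, and the remaining non-degraded compound was quantified by analytical HPLC peak area. Half-life was calculated from linear plots.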

Data set [2] is described as follows: Thermodynamic solubility in PBS buffer at 1 mg after 12 hrs by HPLC analysis. In kind it is physicochemical. The following applies: read-out: Therm_solubility. An outline of the steps: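 Solubility was measured in PBS, with the dissolved compound quantified by HPLC. The HPLC setup has a lower detection limit.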
Data set [3] in a line: Half life in mouse liver microsomes by HPLC analysis in presence of NADPH. Format: ADME. An outline of the steps:
as §2

The subject of another data set is MDA-MB-231. Briefly: Cytotoxicity against human MDA-MB-231 cells assessed as reduction in cell viability after 72 hrs by celltiter Glo assay. In kind it is functional, cell-based. The following applies: MDA-MB-231, 72 h. In outline: as §1
The next data set deals with Liver microsome. In words: Drug metabolism in rat liver microsomes assessed as position 4/6 CH3 cleavage by LC-MS analysis. In kind it is ADME. (In general: Liver microsomes are vesicles of endoplasmic reticulum, rich in cytochrome P450 enzymes.)
The subject of a further data set is Liver. Briefly: Drug metabolism in mouse liver microsomes assessed as position 4/6 CH3 cleavage by LC-MS analysis. In kind it is ADME.
The nature of data set [4]: Cytotoxicity against human SCC114 cells assessed as reduction in cell viability after 24 hrs by MTT assay. In kind it is functional, cell-based. The following applies: SCC114, 24 h.
A further data set relates to HeLa. Briefly: Cytotoxicity against human HeLa cells assessed as reduction in cell viability after 24 hrs by MTT assay. In kind it is functional, cell-based.

Each structure is given as a SMILES string. Converted amounts (≈) assume the structure as drawn.

As a reminder, the IC50 is the concentration needed to halve the response being measured. The term half-life denotes the time needed for the level to fall by half in the phase considered. Regarding `COc1cc(OC(F)F)c(Cl)c2c1C(=O)[C@@]1(O2)C(OCc2ccccc2)=CC(=O)C[C@H]1C`, the figures for the half-maximal inhibitory concentration (IC50) in the data set with U2OS and in the data set with MDA-MB-231 were 5.56 µM and 5.34 µM, respectively. The figures for the half-life in data set [1] and in data set [3] were 53 min and 31 min, respectively. Also, the solubility thermodynamic at 12 h in [2] was less than 0.3 µg/mL.
`[2H]C([2H])([2H])OC1=CC(=O)C[C@@H](C)[C@]12Oc1c(Cl)c(OC)cc(OC)c1C2=O`: the Drug metabolism result in the data set with Liver microsome and in the data set with Liver was “metabolite_detected” in each case.
As to `COc1cc(OC)c2c(c1Cl)O[C@]1(C2=O)C(OCc2ccccc2)=C/C(=N\OCC(=O)O)C[C@H]1C`, the IC50 in the data set with U2OS worked out at 14.1 µM; in the data set with MDA-MB-231 it was 10.1 µM. Besides, the half-life in [1] came to 449 min; in [3], 339 min. Besides, the solubility thermodynamic at 12 h in [2] is more than 1000 µg/mL.
For `COc1cc(OC(F)F)c2c(c1Cl)O[C@]1(C2=O)C(OCc2ccccc2)=CC(=O)C[C@H]1C`, in that order: 14.3 µM, 11.8 µM, 26 min, 11 min and less than 0.3 µg/mL.
In the case of `COc1cc(OC)c2c(c1Cl)O[C@]1(C2=O)C(OCc2ccccc2)=CC(=O)C[C@H]1C`, the concentration for half-maximal inhibition (IC50) with U2OS is 1.45 µM; in the data set with MDA-MB-231, 1.62 µM. The half-life in [1] turned out to be 60 min; in data set [3] it was 27 min. In addition, the solubility thermodynamic at 12 h in data set [2] was found to be 0.3 µg/mL (≈ 0.7 µM).
For `COc1cc(OC)c2c(c1Cl)O[C@]1(C2=O)C(OCc2ccccc2)=C/C(=N\O)C[C@H]1C`, in that order: 1.61 µM, 1.29 µM, 57 min, 45 min and 3 µg/mL (≈ 6.76 µM).
As for `COC1=CC(=O)C[C@@H](C)[C@]12Oc1c(Cl)c(OC)cc(OC)c1C2=O` [GRISEOFULVIN], the IC50 with U2OS worked out at 22.4 µM; in data set [4], 35 µM; in the data set with HeLa it was 75 µM; with MDA-MB-231 it was 25.3 µM. In addition, the half-life is 58 min in [1] and 37 min in data set [3]. Moreover, in [2], the solubility thermodynamic at 12 h is 7.7 µg/mL (≈ 21.8 µM).

The values above are taken from ChEMBL document CHEMBL3792375, “Strategies for improving the solubility and metabolic stability of griseofulvin analogues” (Eur J Med Chem, 2016).
